# Laboratory results reported in ChEMBL document CHEMBL4680287, “Ibrexafungerp: An orally active β-1,3-glucan synthesis inhibitor” (Bioorg Med Chem Lett, 2021).
# Experiments:
# [1] = test system: Nakaseomyces glabratus; test: Antifungal activity against Candida glabrata MY1381 assessed as reduction in fungal growth; type: functional
# [2] = test system: Aspergillus fumigatus; test: Antifungal activity against Aspergillus fumigatus MF5668 infected in DBA/2N mouse assessed as mean survival time at 12.5 mg/kg, ip bid administered for 7 days starting from 15 to 30 mins post infection and measured up to 21 days; type: functional; settings: time 7 day
# Outline: (§1)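 DBA/2N mice were challenged IV with A. fumigatus MF5668 at 6.7 x 10^5 CFU/mouse, then dosed IP twice daily for 7 days. Survival was followed over a 21-day model, and mean survival time in days was recorded per dose group. A sham-treated control group was run alongside.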
# [3] = test system: Candida albicans; test: Antifungal activity against Candida albicans MY1055 assessed as fungal growth inhibition in presence of 50% mouse serum; type: functional; settings: read-out: MIC100
# Outline: (§2)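 Broth microdilution per CLSI protocols in RPMI medium. Read-out is the MIC, the lowest concentration completely inhibiting fungal growth. Run without serum and with added serum.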
# [4] = test system: Clavispora lusitaniae; test: Antifungal activity against Clavispora lusitaniae MY1396 assessed as reduction in fungal growth; type: functional
# [5] = test system: Candida albicans; test: Antifungal activity against Candida albicans MY1055 assessed as reduction in fungal growth in presence of 50% mouse serum; type: functional; outline: as §2
# [6] = test system: Clavispora lusitaniae; test: Antifungal activity against Clavispora lusitaniae MY1396 assessed as fungal growth inhibition; type: functional; settings: read-out: MIC100
# [7] = test system: Candida albicans; test: Antifungal activity against Candida albicans MY1055 infected in ip dosed DBA/2 mouse model of disseminated candidiasis assessed as reduction in fungal burden in kidney administered bid for 7 days by TOKA; type: functional; settings: 168 h, time 7 day
# Outline: (§3)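 Murine disseminated candidiasis model (TOKA) in mice challenged with C. albicans MY1055 at 2.44 x 10^4 CFU/mouse. Dosed PO, or IP where stated. Kidneys collected aseptically 7 days after challenge and CFUs/g counted. Change in log CFU/g is relative to sham-treated controls; significance by two-tailed t test. Clearance is the percentage of kidneys below the detection limit.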
# [8] = test system: Aspergillus fumigatus; test: Antifungal activity against Aspergillus fumigatus MF5668 infected in DBA/2N mouse assessed as mean survival time at 6.25 mg/kg, ip bid administered for 7 days starting from 15 to 30 mins post infection and measured up to 21 days; type: functional; settings: time 7 day; outline: as §1
# [9] = Clearance in rhesus monkey; type: ADME, Macaca mulatta; settings: in vivo
# [10] = test system: Aspergillus fumigatus; test: Antifungal activity against Aspergillus fumigatus MF5668 infected in DBA/2N mouse assessed as mouse survival at 3.125 mg/kg, ip bid administered for 7 days starting from 15 to 30 mins post infection and measured up to 21 days relative to control; type: functional; settings: 168 h, time 7 day
# Outline: (§4)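 DBA/2N mice were infected IV with A. fumigatus MF5668 (6.7 x 10^5 CFU/mouse) and treated IP bid for 7 days. Percent survival per dose group was scored at the end of the 21-day survival model and compared with the sham-treated control group.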
# [11] = test system: Candida albicans; test: Antifungal activity against Candida albicans MY1055 assessed as reduction in fungal growth; type: functional; outline: as §2
# [12] = Oral bioavailability in mouse; type: ADME, organism-based; settings: in vivo
# Outline: (§5)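 Oral bioavailability calculated as oral AUC normalized to the IV dose, divided by the IV AUC.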
# [13] = test system: Candida tropicalis; test: Antifungal activity against Candida tropicalis MY1012 assessed as reduction in fungal growth; type: functional
# [14] = test system: Nakaseomyces glabratus; test: Antifungal activity against Candida glabrata MY1381 assessed as fungal growth inhibition; type: functional; settings: read-out: MIC100
# [15] = Half life in rat; type: ADME; settings: in vivo
# [16] = Clearance in mouse; type: ADME, organism-based; settings: in vivo
# [17] = test system: Candida albicans; test: Antifungal activity against Candida albicans MY1055 assessed as fungal growth inhibition measured after 24 hrs by liquid microdilution method; type: functional; outline: as §2
# [18] = Oral bioavailability in rhesus monkey; type: ADME, organism-based, Macaca mulatta; settings: in vivo; outline: as §5
# [19] = test system: Aspergillus fumigatus; test: Antifungal activity against Aspergillus fumigatus MF5668 infected in DBA/2N mouse assessed as mean survival time at 1.56 mg/kg, ip bid administered for 7 days starting from 15 to 30 mins post infection and measured up to 21 days; type: functional; settings: time 7 day; outline: as §1
# [20] = test system: Aspergillus fumigatus; test: Antifungal activity against Aspergillus fumigatus MF5668 infected in DBA/2N mouse assessed as mouse survival at 12.5 mg/kg, ip bid administered for 7 days starting from 15 to 30 mins post infection and measured up to 21 days relative to control; type: functional; settings: 168 h, time 7 day; outline: as §4
# [21] = test system: Candida albicans; test: Antifungal activity against Candida albicans MY1055 infected in DBA/2 mouse model of disseminated candidiasis assessed as reduction in fungal burden in kidney by measuring log change in colony forming units at 6.25 mg/kg, po bid for 7 days by TOKA; type: functional; settings: time 7 day; outline: as §3
# [22] = test system: Aspergillus fumigatus; test: Antifungal activity against Aspergillus fumigatus MF5668 infected in DBA/2N mouse assessed as mean survival time at 3.125 mg/kg, ip bid administered for 7 days starting from 15 to 30 mins post infection and measured up to 21 days; type: functional; settings: time 7 day; outline: as §1
# [23] = test system: Aspergillus fumigatus; test: Antifungal activity against Aspergillus fumigatus MF5668 infected in ip dosed DBA/2N mouse assessed as 90% mouse survival administered bid administered for 7 days starting from 15 to 30 mins post infection and measured up to 21 days; type: functional; settings: 168 h, time 7 day
# [24] = Half life in mouse; type: ADME, organism-based; settings: in vivo
# [25] = test system: Aspergillus fumigatus; test: Antifungal activity against Aspergillus fumigatus MF5668 infected in ip dosed DBA/2N mouse assessed as 50% mouse survival administered bid administered for 7 days starting from 15 to 30 mins post infection and measured up to 21 days; settings: 168 h
# [26] = test system: Candida albicans; test: Antifungal activity against Candida albicans MY1055 assessed as fungal growth inhibition measured after 24 hrs in presence of 50% mouse serum by liquid microdilution method; type: functional; outline: as §2
# [27] = test system: Aspergillus fumigatus; test: Antifungal activity against Aspergillus fumigatus MF5668 assessed inhibition of fungal growth by measuring morphological changes measured after 24 hrs by microscopy; type: functional; settings: read-out: MEC
# Outline: (§6)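 Microdilution per CLSI protocols in RPMI medium. Read-out is the minimum effective concentration (MEC). Run without serum and with 50% human serum.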
# [28] = test system: Candida parapsilosis; test: Antifungal activity against Candida parapsilosis ATCC 22019 assessed as reduction in fungal growth; type: functional; settings: Lodderomyces parapsilosis
# [29] = test system: Aspergillus fumigatus; test: Antifungal activity against Aspergillus fumigatus MF5668 assessed inhibition of fungal growth by measuring morphological changes in presence of 50% human serum measured after 24 hrs by microscopy; type: functional; settings: read-out: MEC; outline: as §6
# [30] = test system: Candida albicans; test: Antifungal activity against Candida albicans MY1055 infected in DBA/2 mouse model of disseminated candidiasis assessed as reduction in fungal burden in kidney by measuring log change in colony forming units at 12.5 mg/kg, ip bid for 7 days by TOKA; type: functional; settings: time 7 day; outline: as §3
# [31] = Dose normalized AUC in po dosed dog; type: ADME, organism-based, Canis lupus familiaris; settings: in vivo
# [32] = test system: Pichia kudriavzevii; test: Antifungal activity against Candida krusei ATCC 6258 assessed as reduction in fungal growth; type: functional
# [33] = Oral bioavailability in dog; type: ADME, organism-based, Canis lupus familiaris; settings: in vivo; outline: as §5
# [34] = Clearance in dog; type: ADME, Canis lupus familiaris; settings: in vivo
# [35] = Dose normalized AUC in po dosed rat; type: ADME, organism-based; settings: in vivo
# [36] = Inhibition of beta-1,3-glucan synthase in Candida albicans MY1055 microsomal membrane assessed as inhibition of TCA-insoluble material formation using UDP-[3H]-glucose as substrate incubated for 2 hrs in presence of GTP by radioactivity-based assay; type: microsomes, Microsome
# Outline: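 GS IC50 measured using Candida albicans MY1055 microsomal membrane fragments as the enzyme source.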
# [37] = Half life in rhesus monkey; type: ADME, Macaca mulatta; settings: in vivo
# [38] = Half life in dog; type: ADME, Canis lupus familiaris; settings: in vivo
# [39] = test system: Candida albicans; test: Antifungal activity against Candida albicans MY1055 infected in DBA/2 mouse model of disseminated candidiasis assessed as reduction in fungal burden in kidney by measuring log change in colony forming units at 12.5 mg/kg, po bid for 7 days by TOKA; type: functional; settings: time 7 day; outline: as §3
# [40] = Oral bioavailability in rat; type: ADME, organism-based; settings: in vivo; outline: as §5
# [41] = test system: Aspergillus fumigatus; test: Antifungal activity against Aspergillus fumigatus MF5668 infected in DBA/2N mouse assessed as mouse survival at 1.56 mg/kg, ip bid administered for 7 days starting from 15 to 30 mins post infection and measured up to 21 days relative to control; type: functional; settings: 168 h, time 7 day; outline: as §4
# [42] = test system: Aspergillus fumigatus; test: Antifungal activity against Aspergillus fumigatus MF5668 infected in DBA/2N mouse assessed as mouse survival at 6.25 mg/kg, ip bid administered for 7 days starting from 15 to 30 mins post infection and measured up to 21 days relative to control; type: functional; settings: 168 h, time 7 day; outline: as §4
# [43] = test system: Candida parapsilosis; test: Antifungal activity against Candida parapsilosis ATCC 22019 assessed as fungal growth inhibition; type: functional; settings: Lodderomyces parapsilosis, read-out: MIC100
# [44] = Dose normalized AUC in po rhesus monkey; type: ADME, organism-based, Macaca mulatta; settings: in vivo
# [45] = test system: Candida tropicalis; test: Antifungal activity against Candida tropicalis MY1012 assessed as fungal growth inhibition; type: functional; settings: read-out: MIC100
# [46] = Dose normalized AUC in po dosed mouse; type: ADME, organism-based; settings: in vivo
# [47] = Clearance in rat; type: ADME; settings: in vivo
# [48] = test system: Pichia kudriavzevii; test: Antifungal activity against Candida krusei ATCC 6258 assessed as fungal growth inhibition; type: functional; settings: read-out: MIC100
# [49] = test system: Candida albicans; test: Antifungal activity against Candida albicans MY1055 infected in DBA/2 mouse model of disseminated candidiasis assessed as reduction in fungal burden in kidney by measuring log change in colony forming units at 25 mg/kg, po bid for 7 days by TOKA; type: functional; settings: time 7 day; outline: as §3
smiles,measurement,setting,value
CC(C)[C@@H](C)[C@@]1(C)CC[C@]2(C)[C@H]3CC[C@@H]4[C@@]5(COC[C@@]4(C)[C@@H](OC[C@](C)(N)C(C)(C)C)[C@H](n4ncnc4-c4ccncc4)C5)C3=CC[C@@]2(C)[C@@H]1C(=O)O [IBREXAFUNGERP],MIC50,[1],1 µg/mL
same,MST,[2],19.4 days
same,MIC,[3],0.5 µg/mL
same,MIC50,[4],1 µg/mL
same,MIC50,[5],0.25 µg/mL
same,MIC,[6],2 µg/mL
same,ED99,[7],0.84 mg/kg
same,MST,[8],19.2 days
same,clearance,[9],11 mL/min/kg
same,survival at 3.125 mg/kg,[10],20%
same,MIC50,[11],< 0.03 µg/mL
same,bioavailability,[12],34%
same,MIC50,[13],1 µg/mL
same,MIC,[14],1 µg/mL
same,half-life,[15],8.3 h
same,clearance,[16],14 mL/min/kg
same,MIC,[17],0.06 µg/mL
same,bioavailability,[18],16%
same,MST,[19],5.1 days
same,survival at 12.5 mg/kg,[20],90%
same,Activity,[21],-2.2 deltalog10CFU
same,MST,[22],12.2 days
same,ED90,[23],8.9 mg/kg
same,half-life,[24],4.4 h
same,ED50,[25],4.5 mg/kg
same,MIC,[26],0.5 µg/mL
same,minimal effective concentration,[27],< 0.03 µg/mL
same,MIC50,[28],< 0.03 µg/mL
same,minimal effective concentration,[29],0.25 µg/mL
same,Activity,[30],-3.99 deltalog10CFU
same,AUC/dose,[31],1.07 µM·kg·h/mg
same,MIC50,[32],2 µg/mL
same,bioavailability,[33],18%
same,clearance,[34],4 mL/min/kg
same,AUC/dose,[35],0.69 µM·kg·h/mg
same,IC50,[36],0.001 µg/mL
same,half-life,[37],5.7 h
same,half-life,[38],11.3 h
same,Activity,[39],-3.2 deltalog10CFU
same,bioavailability,[40],23%
same,survival at 1.56 mg/kg,[41],0%
same,survival at 6.25 mg/kg,[42],90%
same,MIC,[43],0.5 µg/mL
same,AUC/dose,[44],0.33 µM·kg·h/mg
same,MIC,[45],8 µg/mL
same,AUC/dose,[46],0.59 µM·kg·h/mg
same,clearance,[47],8 mL/min/kg
same,MIC,[48],4 µg/mL
same,Activity,[49],-4.6 deltalog10CFU
